From PubChem
NPY Y1 blocker – blocks the human neuropeptide Y Y1 receptor. AID 1040. P25929. inhibition, % at 3.6 µM. 200,000 compounds, 1% hits. HEK293-CNG Y1 cells, membrane potential fluorescence; NPY at EC95, then isoproterenol;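 active means inhibition above the campaign mean inhibition of all tested compounds plus 3 SD, cut at about 20% in these data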;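 further: 0% = DMSO wells given NPY plus isoproterenol and 100% = isoproterenol alone without NPY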
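Material: Y1- and CNG-channel-expressing HEK293 cells / Probe or stimulus: NPY 25 nM then isoproterenol 1 µM plus Ro 20-1724 25 µM / Doses: 3.6 µM single dose, DMSO 0.4% / Schedule: compound incubation 1 h at room temperature, readout 45 min post-stimulation / Signal: membrane potential fluorescence / Benchmarks: isoproterenol-only wells as full block versus NPY-plus-isoproterenol wells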
NPY-Y2 PAM-ag – potentiators or agonists of human neuropeptide Y receptor Y2 | P49146 | 220,000 compounds, 0.45% hits | cells expressing NPY-Y2, potentiator/agonist read-out | activation, % at 3.6 µM; in the data active means activation above about 27%;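 further: cells stimulated with NPY near EC25 plus isoproterenol at EC100; 0% = vehicle plus submaximal agonist and 100% = vehicle plus saturating agonist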
Target sequence (P49146 whole entry, looked up): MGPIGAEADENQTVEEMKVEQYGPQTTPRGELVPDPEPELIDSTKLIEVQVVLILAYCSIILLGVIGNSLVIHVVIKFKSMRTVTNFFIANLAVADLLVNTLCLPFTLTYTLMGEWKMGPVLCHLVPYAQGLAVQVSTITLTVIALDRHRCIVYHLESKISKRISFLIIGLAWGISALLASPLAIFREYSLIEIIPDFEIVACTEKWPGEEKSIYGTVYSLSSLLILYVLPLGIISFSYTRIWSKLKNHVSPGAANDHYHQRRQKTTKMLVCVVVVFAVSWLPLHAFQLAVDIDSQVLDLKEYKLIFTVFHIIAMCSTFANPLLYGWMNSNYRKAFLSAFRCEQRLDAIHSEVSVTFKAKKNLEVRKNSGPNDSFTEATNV
NPY-Y2 antag – blocks the human neuropeptide Y Y2 receptor; AID 793; NPY-Y2 expressing cells, antagonist mode; inhibition, % at 2.7 µM; 140,000 compounds, 0.99% hits; in the data active means inhibition above about 17%;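 further: 0% = vehicle with agonist challenge and 100% = reference antagonist with challenge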
Rad51 HR inh – blocks human Rad51 in homologous recombination; inhibition, % at 10 µM; 200,000 compounds, 0.085% hits; hRad51 DNA strand exchange, fluorescence dequenching; Q06609; AID 1385;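 active means inhibition above 40% at the single screening dose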;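 further: 0% = DMSO control wells and 100% = blanks with heterologous ssDNA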
Target sequence (Q06609 whole entry, looked up): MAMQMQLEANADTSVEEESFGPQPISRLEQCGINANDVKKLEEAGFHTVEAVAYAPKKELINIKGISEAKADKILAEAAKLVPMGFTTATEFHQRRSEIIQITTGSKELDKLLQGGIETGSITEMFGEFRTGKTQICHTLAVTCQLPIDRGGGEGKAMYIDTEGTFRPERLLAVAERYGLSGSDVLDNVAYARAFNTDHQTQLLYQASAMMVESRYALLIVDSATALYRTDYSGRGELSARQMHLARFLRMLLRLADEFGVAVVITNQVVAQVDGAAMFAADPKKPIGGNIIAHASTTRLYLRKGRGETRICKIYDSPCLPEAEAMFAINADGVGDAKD
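Test system: preformed human Rad51 ssDNA filaments; also added: Donor/quencher-labelled 47-bp dsDNA substrate; doses: 10 µM final, single point; times: 37 °C 15-min filament assembly, 30-min compound preincubation, 15-min exchange; detection: FRET fluorescence dequenching, excitation 485 nm, emission 520 nm; read-out basis: Fluorescence-based percent inhibition, control- and blank-normalised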
NPY1 pot ag – human NPY-Y1 potentiation or agonism, primary screen. NPY-Y1 expressing cells, potentiator/agonist activation. activation, % at 3.6 µM. 220,000 compounds, 0.37% hits. AID 1304; in the data active means activation above about 33%, passing the limit was not always enough;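 further: cells stimulated with NPY at EC10 then isoproterenol at EC100; 0% = low agonist plus stimulus and 100% = saturating agonist plus stimulus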
Measles CPE – protection of cells from measles virus | Measles virus-infected cells, CPE protection, absorbance | protection (pct of control), % at 4 µM | 140,000 compounds, 1.5% hits | AID 841; in the data active means protection mostly above about 24%, no sharp cut-off; inactive means mostly below about 26%
An asterisk follows results filed as active; / = no result shown. Rows were chosen to be rich in hits. Some 2.8% of all compounds tested hit in one or more screens of this group.

SMILES	NPY Y1 blocker	NPY-Y2 PAM-ag	NPY-Y2 antag	Rad51 HR inh	NPY1 pot ag	Measles CPE
COc1ccc(NC(=S)Nc2cnc3ccccc3c2)c(OC)c1	-1.9	5.0	/	-7.2	-0.7	/
CCC(c1nnc(SCC(=O)N2CC3(C)CC2CC(C)(C)C3)o1)N(C)C (centres undefined)	9.3	9.3	1.6	-0.6	-16.5	47.8*
O=C(C(Sc1ccccc1)c1ccccc1)N1CCN(c2ccccc2F)CC1 (centres undefined)	35.7*	-10.4	20.0*	1.8	-10.2	/
Cc1ccc(CSc2nc3ccccc3c(=O)n2CCCC(=O)NCc2ccco2)cc1	0.7	-15.8	-0.9	-2.9	11.8	10.3
O=C(CN1CCCCC1)N/N=C/c1cc2ccccc2nc1Cl	2.1	6.0	/	6.1	3.3	/
Cc1cc(C)n(-c2nc3nonc3nc2Nc2cccc(C)c2C)n1	4.7	7.8	2.4	/	5.4	31.2*
Cc1cc(C)nc(N/C(=N\S(=O)(=O)Cc2ccccc2)Nc2ccccc2Br)n1	3.3	-3.1	6.6	-44.6	6.8	21.1
Cc1cc(C)cc(NC(=S)N2CCC(c3nc4ccccc4s3)CC2)c1	-0.7	-7.7	3.6	-0.3	-24.2	7.1
COc1ccc(N(C(C)=O)S(=O)(=O)c2cccc3cccnc23)cc1	-2.7	-14.0	-1.1	-3.8	-6.7	3.8
O=C(NCc1cccnc1)C1CCCCN1S(=O)(=O)c1ccc(F)cc1 (centres undefined)	-0.7	4.0	1.4	-24.4	-5.5	19.2*
Cc1ccc(CNC(=O)C2CCCN(c3nn4c(=O)cc(C)nc4s3)C2)cc1 (centres undefined)	6.6	-16.0	/	4.4	-8.2	/
CCOC(=O)N1CCN(C(=O)C2CCN(Cc3nc(-c4ccccc4C)oc3C)CC2)CC1	4.1	-0.1	4.8	/	-8.6	52.7*
COc1ccc(C(=O)/C=C/c2ccc(N3CCCCC3)c([N+](=O)[O-])c2)cc1	7.3	-10.0	13.6	1.6	-6.8	3.5
CCc1nnc(NS(=O)(=O)c2ccc(NC(=S)NC(=O)/C=C/c3ccccc3)cc2)s1	-0.6	-4.4	0.0	-2.2	-0.4	62.9*
O=C(Nc1ccc(S(=O)(=O)NC2=NCCCCC2)cc1)C1COc2ccccc2O1 (centres undefined)	/	-8.1	/	40.5*	-13.1	/
CC(C)NC(=S)NC(=O)/C=C/c1ccc(F)cc1	3.6	-5.8	4.0	8.7	-3.3	35.5*
Cc1cccc(N/C(N)=N/c2nc(C(F)(F)F)cc(=O)[nH]2)c1C	-3.5	15.1	2.5	8.8	18.1	4.9
O=C(CN1C(=O)COc2ccc(S(=O)(=O)N3CCCC3)cc21)NCc1ccccn1	/	-11.2	/	/	8.4	/
COc1nc(N)c(S(=O)(=O)c2ccccc2)cc1C#N	4.6	3.1	0.8	-6.1	3.6	21.5
CCn1c(O)c(N=NC(=O)c2ccc(CSc3nncn3C)cc2)c2ccccc21	1.1	5.8	0.9	9.6	24.5	14.6
CN1CCC(=NNC(=O)C(=O)NC2CCCC2)CC1	0.2	21.3	1.7	/	22.2	56.0*
Cc1nn(-c2ccccc2)c(C)c1[N+](=O)[O-]	8.4	-5.8	/	/	0.7	/
CCn1c(Cn2nnc(-c3ccccc3)n2)nnc1SCC(=O)Nc1ccc(C(C)=O)cc1	-19.9	47.4*	-9.5	-5.9	45.8*	23.0
Nc1ccc(C(=O)OCC(=O)N2CCc3ccccc3C2)cc1[N+](=O)[O-]	-6.3	0.5	-0.2	1.9	-0.4	39.4
CC(=C\C(=O)O)/C(=C/c1ccccc1)C(=O)O	4.0	-3.2	2.6	-8.1	-41.4	24.9*
SMILES	NPY Y1 blocker	NPY-Y2 PAM-ag	NPY-Y2 antag	Rad51 HR inh	NPY1 pot ag	Measles CPE
CCN1CCN(C(=O)c2ccc(COc3ccc(Cl)cc3)o2)CC1	-5.8	-19.8	1.7	-5.2	-8.6	41.9*
COC(=O)CSc1nc(N)c(C#N)c(-c2ccc(O)cc2)c1C#N	/	-24.8	/	13.5	4.3	/
Cc1ccc(OCC(=O)Sc2ccc(C)cc2)cc1	-4.7	-12.7	3.8	-2.2	-12.4	38.5*
O=C(CSc1nnc(Cc2cccs2)n1-c1ccc(Cl)cc1)NCc1ccc2c(c1)OCO2	-0.6	3.4	-1.1	4.8	7.3	3.9
COCCN1CC(=O)N(c2cccc(C)c2C)C(c2ccc(Cl)cc2)C1=O (centres undefined)	2.8	7.4	-0.3	9.8	-10.1	13.6
COCCCNC(=O)c1ccc(Cn2c(=O)c3ccccc3n(CC(=O)NCCc3ccc(OC)c(OC)c3)c2=O)cc1	-6.1	0.8	/	4.3	5.6	/
O=S1(=O)C=C(Oc2ccc(F)cc2)c2ccccc21	-2.2	2.8	1.8	-10.6	-0.4	37.6
COc1ccc(CNc2oc(-c3cccc4ccccc34)nc2C#N)cc1	11.0	-17.6	9.5	1.9	-13.2	68.3*
O=C1NC2(CCCCC2)N=C1c1ccc(Br)cc1	3.7	8.6	1.2	1.4	-5.1	64.5*
O=C(Nc1ccc(C#Cc2ccccc2)cc1)C1CC1	-5.7	38.4*	-3.1	-13.6	78.4*	58.2*
CCOc1ccc(C2C(C(=O)c3ccc(C)o3)=C(O)C(=O)N2CCN2CCOCC2)cc1OC (centres undefined)	3.7	1.9	5.3	-11.7	7.5	11.7
Cc1ccc2c(c1)nnn2C1CCN(C(=O)c2ccccc2F)CC1	1.8	1.7	/	-22.2	-0.5	/
FC(F)(F)COc1nc(N2CCOCC2)nc(N(c2ccccc2)c2ccccc2)n1	20.9*	-8.4	19.9*	-8.9	-20.8	22.4
Cc1ccc(S(=O)(=O)NCc2ccco2)cc1C	-0.1	8.7	1.5	-0.6	3.7	42.5*
Cc1cc(C)c2c(N)c(C(=O)N3CCc4ccccc4C3)sc2n1	4.1	3.9	/	-2.3	-1.6	/
CN(Cc1nccn1C)C(=O)c1cc(COc2ccc3ncccc3c2)on1	-1.2	5.5	/	-0.5	19.7	/
Cc1ccccc1CCNC(=O)C1CCN(S(=O)(=O)c2ccc(-n3cnnn3)cc2)CC1	-0.9	0.1	0.4	-10.2	13.4	16.0
COc1ccc(N2C(=O)/C(=C/c3cccnc3)NC2=S)cc1	-5.7	7.3	-3.1	-6.6	2.2	22.3
CCOC(=O)c1ccc(N2C(=O)C3CC=C(C)CC3C2=O)cc1 (centres undefined)	24.8*	-25.6	-0.1	1.4	-26.9	11.6
Nc1ccc(-c2cc(-c3cccc(N)c3)nc(-c3ccccc3)n2)cc1	-12.6	45.0*	-6.4	1.3	53.8*	1.6
CC(C)C[C@H](NC(=O)NC1CCCc2ccccc21)C(=O)O (some centres undefined)	/	-0.6	/	8.0	14.7	/
COc1ccc(C(c2c[nH]c3ccccc23)c2c[nH]c3ccccc23)cc1O	-7.6	38.5*	-3.7	14.1	32.4*	11.5
COc1ccccc1NC(=O)CSc1nc2c(sc3ccccc32)c(=O)n1CCN(C)C	6.3	-7.7	/	14.3	-0.4	/
